Blank lines part the entries; values can stand above or below the molecule they belong to. Active and inactive are the calls of the source. No cut-off for these calls is given here.
Tests used:
[1] = system: Nucleic Acid; experiment: Binding affinity to human telomeric G4 DNA of sequence 5'-FAM-d(GGG[TTAGGG]3)-TAMRA-3' assessed as change in melting temperature by FRET DNA melting assay; assay type: nucleic-acid assay
[2] = system: A549; experiment: Cytotoxicity against human A549 cell after 72 hrs by SRB assay; assay type: functional, cell-based; conditions: A549, 72 h
[3] = system: IMR-90 (Homo sapiens); experiment: Cytotoxicity against human IMR90 cell after 72 hrs by SRB assay; conditions: IMR-90, 72 h
[4] = system: Nucleic Acid; experiment: Binding affinity to human Duplex DNA of sequence 5'-FAM-dTATAGCTATA-HEG-TATAGCTATA-TAMRA-3' assessed as change in melting temperature by FRET DNA melting assay; assay type: nucleic-acid assay
[5] = system: MCF7; experiment: Cytotoxicity against human MCF7 cell after 72 hrs by SRB assay; assay type: functional, cell-based; conditions: MCF7, 72 h
[6] = Cytotoxicity against human IMR90 cell after 72 hrs by SRB assay; assay type: cell-based; conditions: IMR-90, 72 h
[7] = system: MCF7 (Homo sapiens); experiment: Cytotoxicity against human MCF7 cell after 72 hrs by SRB assay; conditions: MCF7, 72 h
[8] = system: A549; experiment: Cytotoxic activity in human A549 cell assessed by number of scenescence cell at 35 uM after 4 weeks; assay type: functional
In short: (§1)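 Long-term MCF7 or A549 cultures were dosed at the start and then re-dosed three times weekly. At each re-dose the medium was discarded, cells were PBS-washed, and fresh medium plus compound was added. For staining, 1 × 10^5 cells per well were plated in medium with compound. After 24 h they were stained for senescence-associated β-galactosidase, and blue cells were counted by microscopy.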

[9] = system: A549; experiment: Cytotoxic activity in human A549 cell assessed by number of scenescence cell at 25 uM after 3 weeks; assay type: functional; in short: as §1
[10] = system: A549; experiment: Cytotoxic activity in human A549 cell assessed by number of scenescence cell at 35 uM after 5 weeks; assay type: functional; in short: as §1
[11] = system: A549; experiment: Cytotoxic activity in human A549 cell assessed by number of scenescence cell at 10 uM after 1 weeks; assay type: functional; in short: as §1
[12] = system: MCF7; experiment: Cytotoxic activity in human MCF7 cell assessed as number of scenescence cell at 10 uM after 1 week; assay type: functional; in short: as §1
[13] = system: A549; experiment: Cytotoxic activity in human A549 cell assessed by number of scenescence cell at 10 uM after 3 weeks; assay type: functional; in short: as §1
[14] = system: A549; experiment: Cytotoxic activity in human A549 cell assessed by number of scenescence cell at 10 uM after 4 weeks; assay type: functional; in short: as §1
[15] = system: A549; experiment: Cytotoxic activity in human A549 cell assessed by number of scenescence cell at 25 uM after 5 weeks; assay type: functional; in short: as §1
[16] = system: MCF7; experiment: Cytotoxic activity in human MCF7 cell assessed by number of scenescence cell at 25 uM after 3 weeks; assay type: functional; in short: as §1
[17] = molecular target: Telomerase reverse transcriptase (Homo sapiens) (UniProt O14746); experiment: Inhibition of Telomerase by TRAP-LIG assay
Sequence of Telomerase reverse transcriptase (Homo sapiens) (O14746 whole entry): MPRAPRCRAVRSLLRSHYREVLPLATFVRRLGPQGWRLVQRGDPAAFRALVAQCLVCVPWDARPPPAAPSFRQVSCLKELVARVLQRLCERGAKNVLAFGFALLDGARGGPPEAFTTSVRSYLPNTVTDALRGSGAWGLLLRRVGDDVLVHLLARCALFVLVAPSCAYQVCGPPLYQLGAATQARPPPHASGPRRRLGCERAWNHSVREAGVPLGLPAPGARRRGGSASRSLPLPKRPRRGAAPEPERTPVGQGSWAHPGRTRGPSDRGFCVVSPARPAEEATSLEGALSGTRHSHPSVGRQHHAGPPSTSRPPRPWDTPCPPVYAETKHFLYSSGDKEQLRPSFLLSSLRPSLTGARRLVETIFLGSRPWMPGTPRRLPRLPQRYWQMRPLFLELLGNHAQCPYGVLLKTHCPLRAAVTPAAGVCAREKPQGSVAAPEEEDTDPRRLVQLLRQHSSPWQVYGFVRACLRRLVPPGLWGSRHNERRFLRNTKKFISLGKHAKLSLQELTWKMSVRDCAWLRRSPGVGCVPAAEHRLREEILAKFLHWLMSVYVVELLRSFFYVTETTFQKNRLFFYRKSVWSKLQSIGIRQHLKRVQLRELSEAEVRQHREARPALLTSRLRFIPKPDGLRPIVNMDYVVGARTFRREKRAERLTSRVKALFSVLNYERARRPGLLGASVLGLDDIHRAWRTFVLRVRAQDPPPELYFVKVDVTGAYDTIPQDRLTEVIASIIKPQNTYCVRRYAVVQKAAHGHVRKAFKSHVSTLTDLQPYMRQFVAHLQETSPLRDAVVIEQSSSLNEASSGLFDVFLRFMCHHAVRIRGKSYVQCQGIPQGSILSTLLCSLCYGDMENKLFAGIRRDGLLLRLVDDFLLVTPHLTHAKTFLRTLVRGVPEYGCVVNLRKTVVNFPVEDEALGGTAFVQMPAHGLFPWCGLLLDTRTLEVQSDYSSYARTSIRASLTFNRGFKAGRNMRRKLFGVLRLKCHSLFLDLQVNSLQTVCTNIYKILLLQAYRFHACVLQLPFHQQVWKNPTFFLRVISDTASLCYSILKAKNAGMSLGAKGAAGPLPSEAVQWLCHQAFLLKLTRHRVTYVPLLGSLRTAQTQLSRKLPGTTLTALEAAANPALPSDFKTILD

[18] = system: MCF7; experiment: Cytotoxic activity in human MCF7 cell assessed as number of scenescence cell at 10 uM after 3 weeks; assay type: functional; in short: as §1
[19] = system: A549; experiment: Cytotoxic activity in human A549 cell assessed by number of scenescence cell at 25 uM after 4 weeks; assay type: functional; in short: as §1
[20] = system: A549; experiment: Cytotoxic activity in human A549 cell assessed by number of scenescence cell at 35 uM after 1 week; assay type: functional; in short: as §1
[21] = system: A549; experiment: Cytotoxic activity in human A549 cell assessed by number of scenescence cell at 10 uM after 5 weeks; assay type: functional; in short: as §1
[22] = system: MCF7; experiment: Cytotoxic activity in human MCF7 cell assessed by number of scenescence cell at 25 uM after 1 week; assay type: functional; in short: as §1
[23] = system: MCF7; experiment: Cytotoxicity against human MCF7 by SRB assay; assay type: functional, cell-based
[24] = system: MCF7; experiment: Cytotoxic activity in human MCF7 cell assessed as number of scenescence cell at 10 uM after 4 weeks; assay type: functional; in short: as §1
[25] = system: A549; experiment: Cytotoxic activity in human A549 cell assessed by number of scenescence cell at 25 uM after 1 week; assay type: functional; in short: as §1
[26] = system: MCF7; experiment: Cytotoxic activity in human MCF7 cell assessed as number of scenescence cell at 10 uM after 5 weeks; assay type: functional; in short: as §1
[27] = system: A549; experiment: Cytotoxic activity in human A549 cell assessed by number of scenescence cell at 35 uM after 3 weeks; assay type: functional; in short: as §1
[28] = system: MCF7; experiment: Cytotoxic activity in human MCF7 cell assessed by number of scenescence cell at 35 uM after 1 week; assay type: functional; in short: as §1
[29] = system: MCF7 (Homo sapiens); experiment: Cytotoxicity against human MCF7 at 10 uM by assessed as population doublings SRB assay
[30] = system: Nucleic Acid; experiment: Telomere shortening in DNA assessed by measuring telomere length after 6 weeks; assay type: nucleic-acid assay
[31] = system: MCF7; experiment: Cytotoxic activity in human MCF7 cell assessed by number of scenescence cell at 15 uM after 5 weeks; assay type: functional; in short: as §1
[32] = system: MCF7; experiment: Cytotoxic activity in human MCF7 cell assessed by number of scenescence cell at 5 uM after 4 weeks; assay type: functional; in short: as §1
[33] = system: MCF7; experiment: Cytotoxic activity in human MCF7 cell assessed by number of scenescence cell at 5 uM after 5 weeks; assay type: functional; in short: as §1
[34] = system: MCF7; experiment: Cytotoxic activity in human MCF7 cell assessed by number of scenescence cell at 15 uM after 4 weeks; assay type: functional; in short: as §1

ΔTm [1]: 33 °C
ΔTm [4]: 2.5 °C
SMILES: O=C(Nc1ccc(NCCCN2CCCC2)cc1)c1cccc2c(=O)c3cccc(C(=O)Nc4ccc(NCCCN5CCCC5)cc4)c3[nH]c12
IC50 [2]: 66 µM
IC50 [3]: > 100 µM

ΔTm [1]: 15 °C
ΔTm [4]: 0 °C
SMILES: O=C(CCCN1CCCC1)Nc1ccc(NC(=O)c2cccc3c(=O)c4cccc(C(=O)Nc5ccc(NC(=O)CCCN6CCCC6)cc5)c4[nH]c23)cc1
IC50 [2]: 8 µM
IC50 [3]: > 100 µM

ΔTm [1]: 24.5 °C
ΔTm [4]: 0 °C
SMILES: O=C(CCNC1CCCCC1)Nc1ccc(NC(=O)c2cccc3c(=O)c4cccc(C(=O)Nc5ccc(NC(=O)CCNC6CCCCC6)cc5)c4[nH]c23)cc1
IC50 [2]: 31 µM
IC50 [3]: > 100 µM

ΔTm [1]: 22.5 °C
ΔTm [4]: 0.75 °C
SMILES: O=C(CCCCN1CCCC1)Nc1ccc(NC(=O)c2cccc3c(=O)c4cccc(C(=O)Nc5ccc(NC(=O)CCCCN6CCCC6)cc5)c4[nH]c23)cc1
IC50 [2]: 43 µM
IC50 [5]: > 100 µM
IC50 [6]: 2 µM

ΔTm [1]: 11 °C
ΔTm [4]: 0.5 °C
SMILES: O=C(CCN1CCCC1)Nc1ccc(NC(=O)c2cccc3c(=O)c4ccccc4[nH]c23)cc1
IC50 [2]: 16 µM
IC50 [7]: 9 µM
IC50 [3]: 7.5 µM

ΔTm [1]: 25.5 °C
ΔTm [4]: 0.5 °C
SMILES: O=C(CN1CCCC1)Nc1ccc(NC(=O)c2cccc3c(=O)c4cccc(C(=O)Nc5ccc(NC(=O)CN6CCCC6)cc5)c4[nH]c23)cc1
IC50 [2]: > 100 µM
IC50 [3]: > 100 µM

ΔTm [1]: 15 °C
ΔTm [4]: 0.5 °C
SMILES: O=C(CCn1ccnc1)Nc1ccc(NC(=O)c2cccc3c(=O)c4cccc(C(=O)Nc5ccc(NC(=O)CCn6ccnc6)cc5)c4[nH]c23)cc1
IC50 [2]: 19 µM
IC50 [3]: > 100 µM

ΔTm [1]: 31 °C
ΔTm [4]: 2.5 °C
SMILES: CN(C)CCCNc1ccc(NC(=O)c2cccc3c(=O)c4cccc(C(=O)Nc5ccc(NCCCN(C)C)cc5)c4[nH]c23)cc1
IC50 [2]: > 100 µM
IC50 [3]: > 100 µM

ΔTm [1]: 34 °C
ΔTm [4]: 2.5 °C
SMILES: O=C(CCN1CCCC1)Nc1ccc(NC(=O)c2cccc3c(=O)c4cccc(C(=O)Nc5ccc(NC(=O)CCN6CCCC6)cc5)c4[nH]c23)cc1
IC50 [2]: 16 µM
IC50 [3]: > 100 µM

ΔTm [1]: 15 °C
ΔTm [4]: 0 °C
SMILES: Cn1cc(NC(=O)c2cccc3c(=O)c4cccc(C(=O)Nc5cc(C(=O)NCCCN6CCCC6)n(C)c5)c4[nH]c23)cc1C(=O)NCCCN1CCCC1
IC50 [2]: 21 µM
IC50 [3]: > 100 µM

ΔTm [1]: 20 °C
ΔTm [4]: 0 °C
SMILES: O=C(Nc1ccc(NCCCN2CCOCC2)cc1)c1cccc2c(=O)c3cccc(C(=O)Nc4ccc(NCCCN5CCOCC5)cc4)c3[nH]c12
IC50 [2]: > 100 µM
IC50 [7]: > 100 µM
IC50 [3]: > 100 µM

ΔTm [1]: 28 °C
ΔTm [4]: 1.5 °C
SMILES: CN1CCN(CCCNc2ccc(NC(=O)c3cccc4c(=O)c5cccc(C(=O)Nc6ccc(NCCCN7CCN(C)CC7)cc6)c5[nH]c34)cc2)CC1
IC50 [2]: > 100 µM
IC50 [3]: > 100 µM

ΔTm [1]: 29 °C
Activity [17]: inactive
Activity [30]: inactive
ΔTm [4]: 3 °C
SMILES: O=C(CCN1CCCC1)Nc1cccc(NC(=O)c2cccc3c(=O)c4cccc(C(=O)Nc5cccc(NC(=O)CCN6CCCC6)c5)c4[nH]c23)c1
Activity [8]: 0%
Activity [9]: 21%
Activity [10]: 0%
Activity [11]: 0%
IC50 [2]: > 100 µM
Activity [12]: 2%
Activity [13]: 12%
Activity [14]: 0%
Activity [15]: 0%
Activity [16]: 25%
Activity [18]: 3%
Activity [19]: 0%
Activity [20]: 8%
Activity [21]: 0%
Activity [22]: 3%
IC50 [23]: 84 µM
Activity [24]: 0%
Activity [25]: 9%
Activity [26]: 1%
Activity [27]: 30%
Activity [28]: 12%
IC50 [3]: > 100 µM
Activity [29]: 17.5

ΔTm [1]: 0 °C
ΔTm [4]: 0 °C
SMILES: O=C(CCC(=O)N1CCCC1)Nc1ccc(NC(=O)c2cccc3c(=O)c4cccc(C(=O)Nc5ccc(NC(=O)CCC(=O)N6CCCC6)cc5)c4[nH]c23)cc1
IC50 [2]: 27 µM
IC50 [3]: > 100 µM

ΔTm [1]: 31 °C
ΔTm [4]: 1.5 °C
SMILES: CN1CCN(CCC(=O)Nc2ccc(NC(=O)c3cccc4c(=O)c5cccc(C(=O)Nc6ccc(NC(=O)CCN7CCN(C)CC7)cc6)c5[nH]c34)cc2)CC1
IC50 [2]: > 100 µM
IC50 [3]: > 100 µM

ΔTm [1]: 32 °C
Activity [17]: inactive
Activity [30]: inactive
ΔTm [4]: 2.5 °C
SMILES: CN(C)CCC(=O)Nc1ccc(NC(=O)c2cccc3c(=O)c4cccc(C(=O)Nc5ccc(NC(=O)CCN(C)C)cc5)c4[nH]c23)cc1
IC50 [2]: 15 µM
Activity [31]: 5%
Activity [32]: 2%
Activity [33]: 2%
Activity [34]: 0%
IC50 [3]: > 100 µM

ΔTm [1]: 31 °C
ΔTm [4]: 1.5 °C
SMILES: O=C(CCN1CCCCC1)Nc1ccc(NC(=O)c2cccc3c(=O)c4cccc(C(=O)Nc5ccc(NC(=O)CCN6CCCCC6)cc5)c4[nH]c23)cc1
IC50 [2]: > 100 µM
IC50 [3]: > 100 µM

ΔTm [1]: 7 °C
ΔTm [4]: 1 °C
SMILES: CN(C)CCCNC(=O)c1cccc2c(=O)c3cccc(C(=O)NCCCN(C)C)c3[nH]c12
IC50 [2]: 62 µM
IC50 [3]: > 100 µM

ΔTm [1]: 19 °C
ΔTm [4]: 0 °C
SMILES: O=C(CCN1CCOCC1)Nc1ccc(NC(=O)c2cccc3c(=O)c4cccc(C(=O)Nc5ccc(NC(=O)CCN6CCOCC6)cc5)c4[nH]c23)cc1
IC50 [2]: > 100 µM
IC50 [7]: > 100 µM
IC50 [3]: > 100 µM

Source: ChEMBL document CHEMBL1155326, “Design, synthesis and evaluation of 4,5-di-substituted acridone ligands with high G-quadruplex affinity and selectivity, together with low toxicity to normal cells” (Bioorg Med Chem Lett, 2009)
